The source of these data is ChEMBL document CHEMBL2331335, “Synthesis of hemslecin A derivatives: a new class of hepatitis B virus inhibitors” (Bioorg Med Chem Lett, 2013).

As a reminder, the IC50 is the point on the concentration scale where inhibition reaches its midpoint. By CC50 is commonly meant the concentration that lowers cell viability or growth by half. Read a high CC50 as better tolerance by the cells.

Series [1] can be described thus: Selectivity index, ratio of CC50 for human HepG2.2.15 cells to IC50 for HBV infected in human HepG2.2.15 cells assessed as inhibition of viral DNA replication. The class given is functional. The gist of the method:
(§1)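 Selectivity index was calculated as CC50 (HepG 2.2.15 cytotoxicity) divided by IC50 for the given marker (HBV DNA replication, HBeAg or HBsAg), all measured in HepG 2.2.15 cells.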

The test system of series [2] is Hepatitis B virus. In words: Antiviral activity against HBV infected in human HepG2.2.15 cells assessed as inhibition of viral DNA replication. The series is classed as functional, organism-based. The conditions noted are these: HepG2 2.2.15. A digest of the protocol: (§2)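 Assayed in HBV-producing HepG 2.2.15 cells, with tenofovir as positive control. HBsAg, HBeAg and HBV DNA replication were each measured, and IC50 was taken as the compound concentration giving 50% inhibition of the given marker.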

A short description of series [3]: Selectivity index, ratio of CC50 for human HepG2.2.15 cells to IC50 for HBV infected in human HepG2.2.15 cells assessed as inhibition of viral e antigen production. The class given is functional. The gist of the method: as §1
The subject of series [4] is Hepatitis B virus. As to the kind of experiment: Antiviral activity against HBV infected in human HepG2.2.15 cells assessed as inhibition of viral e antigen production. The class given is functional, organism-based. The conditions noted are these: HepG2 2.2.15. A digest of the protocol:
as §2

Series [5] in a line: Selectivity index, ratio of CC50 for human HepG2.2.15 cells to IC50 for HBV infected in human HepG2.2.15 cells assessed as inhibition of viral surface antigen production. The class given is functional. The gist of the method:
as §1

For series [6], the system named is Hepatitis B virus. As to the kind of experiment: Antiviral activity against HBV infected in human HepG2.2.15 cells assessed as inhibition of viral surface antigen production. The series is classed as functional, organism-based. The conditions noted are these: HepG2 2.2.15. The gist of the method: as §2
Series [7] can be described thus: Cytotoxicity against human HepG2.2.15 cells. The series is classed as cell-based, HepG2 2.2.15. A digest of the protocol: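 Cytotoxicity was tested in HepG 2.2.15 cells alongside the anti-HBV assay. CC50 was taken as the compound concentration required to destroy 50% of the cells.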

`CCCC(=O)O[C@@H]1[C@@H](O)C[C@@H]2C(=CC[C@@H]3[C@@]2(C)C(=O)C[C@]2(C)[C@@H]([C@@](C)(O)C(=O)CCC(C)(C)OC(C)=O)[C@H](O)C[C@@]32C)C1(C)C`: the results for the “Ratio CC50/IC50” value in series [1], in series [3] and in series [5] were 1.3, <1 and <1, respectively. In addition, the IC50 was 4.7 µM in the series with Hepatitis B virus [2], > 6.3 µM in the series with Hepatitis B virus [4] and > 6.3 µM with Hepatitis B virus [6]. Further, the midpoint of cytotoxicity in series [7], the CC50, lay at 6.3 µM.
Consider `CC(=O)OC(C)(C)CCC(=O)[C@](C)(O)[C@H]1[C@H](O)C[C@@]2(C)[C@@H]3CC=C4[C@@H](C[C@H](O)[C@@H](O)C4(C)C)[C@]3(C)C(=O)C[C@]12C` [HEMSLECIN A], for which the “Ratio CC50/IC50” value in series [1] was 5.8; in series [3] it was <1; in series [5], <1. The figures for the IC50 with Hepatitis B virus [2], with Hepatitis B virus [4] and with Hepatitis B virus [6] were 11.4 µM, > 66.2 µM and > 66.2 µM, respectively. In series [7], this compound had a 50% cytotoxic concentration (CC50) of 66.2 µM.
In the case of `CCOCC(=O)O[C@H]1C[C@@H]2C(=CC[C@@H]3[C@@]2(C)C(=O)C[C@]2(C)[C@@H]([C@@](C)(O)C(=O)CCC(C)(C)O)[C@H](OC(=O)COCC)C[C@@]32C)C(C)(C)[C@@H]1OC(=O)COCC`, the “Ratio CC50/IC50” value in series [1] is 2.2; in series [3], <1; in series [5] it was 1.8. For the same compound, the IC50 is 84.6 µM in the series with Hepatitis B virus [2], > 184 µM in the series with Hepatitis B virus [4] and 101 µM in the series on Hepatitis B virus [6]. In series [7], this compound returned a CC50 of 184 µM.
For the compound `CC(=O)OC(C)(C)CCC(=O)[C@](C)(O)[C@H]1[C@H](O)C[C@@]2(C)[C@@H]3C[C@@H](O)[C@]4(OC(=O)c5cccc(Cl)c5)[C@@H](C[C@H](O)[C@@H](O)C4(C)C)[C@]3(C)C(=O)C[C@]12C`, the “Ratio CC50/IC50” value in series [1] amounted to 50.9; in series [3] it was 11.9; in series [5], 15.3. Moreover, the IC50 in the series on Hepatitis B virus [2] amounted to 7.2 µM; with Hepatitis B virus [4], 30.9 µM; in the series on Hepatitis B virus [6] it was 24 µM. Also, in series [7], the half-maximal cytotoxic concentration (CC50) turned out to be 366 µM.
In the case of `CCC(=O)O[C@@H]1[C@@H](O)C[C@@H]2C(=CC[C@@H]3[C@@]2(C)C(=O)C[C@]2(C)[C@@H]([C@@](C)(O)C(=O)CCC(C)(C)OC(C)=O)[C@H](O)C[C@@]32C)C1(C)C`, the “Ratio CC50/IC50” value was 31.9 in series [1], 5.9 in series [3] and 5.5 in series [5]. Moreover, the values for the IC50 with Hepatitis B virus [2], in the series with Hepatitis B virus [4] and in the series on Hepatitis B virus [6] were 3.1 µM, 17 µM and 18.4 µM, respectively. For the same compound, the midpoint of cytotoxicity in series [7], the CC50, lay at 100 µM.
In the case of `CCC(=O)O[C@H]1C[C@@H]2C(=CC[C@@H]3[C@@]2(C)C(=O)C[C@]2(C)[C@@H]([C@@](C)(O)C(=O)CCC(C)(C)OC(C)=O)[C@H](O)C[C@@]32C)C(C)(C)[C@@H]1OC(=O)CC`, the “Ratio CC50/IC50” value in series [1] was >83.4; in series [3] it was >1; in series [5], >60. The IC50 worked out at 7.2 µM with Hepatitis B virus [2], 596 µM with Hepatitis B virus [4] and 9.9 µM in the series with Hepatitis B virus [6]. For the same compound, in series [7], the cytotoxic concentration (CC50) is > 596 µM.
Regarding `CCCC(=O)O[C@H]1C[C@@H]2C(=CC[C@@H]3[C@@]2(C)C(=O)C[C@]2(C)[C@@H]([C@@](C)(O)C(=O)CCC(C)(C)OC(C)=O)[C@H](O)C[C@@]32C)C(C)(C)[C@@H]1O`, the “Ratio CC50/IC50” value in series [1] is recorded as 2; in series [3] it was <1; in series [5] it was <1. Further, the IC50 in the series with Hepatitis B virus [2] was 6.1 µM; in the series on Hepatitis B virus [4], > 12.4 µM; with Hepatitis B virus [6], > 12.4 µM. For the same compound, in series [7], half-maximal cytotoxicity (CC50) was put at 12.4 µM.
As for `CC(=O)O[C@H]1C[C@@H]2C(=CC[C@@H]3[C@@]2(C)C(=O)C[C@]2(C)[C@@H]([C@@](C)(O)C(=O)CCC(C)(C)OC(C)=O)[C@H](O)C[C@@]32C)C(C)(C)[C@@H]1OC(C)=O`, the “Ratio CC50/IC50” value in series [1] came to 55.6; in series [3], 11.7; in series [5], 24.3. Also, the IC50 in the series with Hepatitis B virus [2] came to 9.8 µM; in the series on Hepatitis B virus [4], 46.7 µM; in the series with Hepatitis B virus [6], 22.4 µM. In series [7], the midpoint of cytotoxicity, the CC50, lay at 546 µM.
Turning to `CC(=O)O[C@@H]1[C@@H](O)C[C@@H]2C(=CC[C@@H]3[C@@]2(C)C(=O)C[C@]2(C)[C@@H]([C@@](C)(O)C(=O)CCC(C)(C)OC(C)=O)[C@H](O)C[C@@]32C)C1(C)C`, the “Ratio CC50/IC50” value in series [1] is on record as 89.7; in series [3], <1; in series [5], 1.3. The IC50 in the series with Hepatitis B virus [2] was 2.8 µM; in the series on Hepatitis B virus [4], > 254 µM; in the series with Hepatitis B virus [6] it was 190 µM. In series [7], this compound returned a half-maximal cytotoxic concentration (CC50) of 254 µM.
In the case of `CC(C)(O)CCC(=O)[C@](C)(O)[C@H]1[C@H](O)C[C@@]2(C)[C@@H]3CC=C4[C@@H](C[C@H](O)[C@@H](O)C4(C)C)[C@]3(C)C(=O)C[C@]12C`, the figures for the “Ratio CC50/IC50” value in series [1], in series [3] and in series [5] were 1.9, <1 and <1, respectively. The IC50 in the series on Hepatitis B virus [2] was 31.4 µM; with Hepatitis B virus [4], > 60.6 µM; in the series on Hepatitis B virus [6] it was > 60.6 µM. Besides, in series [7], the midpoint of cytotoxicity, the CC50, lay at 60.6 µM.
